ALR H2O2 inh – blocks human ALR sulfhydryl oxidase activity; 290,000 tested, 3.8% active; P55789; purified ALR, DTT oxidation, H2O2 HRP-luminol luminescence; inhibition, % (concentration not given with the values);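 active = mean replicate inhibition above about 79%, with every replicate also reaching it, limit read from the data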
Target sequence (P55789 whole entry, looked up): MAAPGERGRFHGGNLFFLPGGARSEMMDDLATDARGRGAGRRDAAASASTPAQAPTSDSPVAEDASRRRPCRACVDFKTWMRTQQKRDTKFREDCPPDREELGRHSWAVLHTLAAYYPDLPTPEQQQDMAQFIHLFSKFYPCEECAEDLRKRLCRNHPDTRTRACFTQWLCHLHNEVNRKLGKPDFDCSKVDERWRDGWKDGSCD
Calb FLC – C. albicans growth modulation with fluconazole; C. albicans CaCi-2 (fluconazole-resistant clinical isolate) + fluconazole, Alamar Blue growth, 48 h; growth inhibition, % (concentration not given with the values); 300,000 tested, 0.57% active;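 active = growth inhibition above about 58% in most replicates, limit read from the data, passing the limit was not always enough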;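 note: all wells also contain fluconazole at 8 µg/ml as a sub-toxic cotreatment; 0% = median of DMSO wells and 100% = median of geldanamycin control wells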
NLRP3 yeast inh – inhibitors of NALP3 inflammasome in yeast. Yeast reconstituted NLRP3/ASC/caspase-1, beta-gal luminescence, 24 h. inhibition, % at 10 µM. 330,000 tested, 0.39% active. AID 2825;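 active = inhibition of 50% or more; inactive = inhibition below 50%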;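 note: plate controls were induced DMSO wells for no effect and uninduced yeast grown without galactose for full effect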
NALP1 inh – inhibitors of NALP1 inflammasome in yeast; inhibition, % at 10 µM; AID 2071; 280,000 tested, 0.61% active; S. cerevisiae NALP1/ASC/caspase-1 growth, X-gal OD620, 72 h; in the data active = inhibition mostly above about 24%, no sharp cut-off; inactive = mostly below about 32%
UCH37 DUB inh – inhibitors of human deubiquitinating enzyme UCH37; Q9Y5K5; purified proteasome/UCH37, Ub-AMC cleavage fluorescence; inhibition, % (no concentration beside the values); 330,000 tested, 0.33% active; AID 588478;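 active = mean inhibition over replicate wells above about 20%, limit read from the data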;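 note: 0% = compound-free wells with enzyme and 100% = wells lacking proteasome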
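Material: Human UCH37 enzyme supplied as purified proteasome complex | Schedule: 30 min preincubation with enzyme, 25 min cleavage at room temperature | Detection: AMC fluorescence 355/460 nm | Measure: % inhibition of Ub-AMC cleavage fluorescence | Controls: Wells without proteasome as full block, compound-free enzyme plus substrate as uninhibited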
ATG4B inh – inhibitors of human ATG4B cysteine protease. Q9Y4P1. ATG4B cleavage of LC3-PLA2, NBD-HPC fluorescence, 1 h. inhibition, % at 8.33 µM. 340,000 tested, 0.51% active; in the data active = inhibition above about 40%
Target sequence (Q9Y4P1 whole entry, looked up): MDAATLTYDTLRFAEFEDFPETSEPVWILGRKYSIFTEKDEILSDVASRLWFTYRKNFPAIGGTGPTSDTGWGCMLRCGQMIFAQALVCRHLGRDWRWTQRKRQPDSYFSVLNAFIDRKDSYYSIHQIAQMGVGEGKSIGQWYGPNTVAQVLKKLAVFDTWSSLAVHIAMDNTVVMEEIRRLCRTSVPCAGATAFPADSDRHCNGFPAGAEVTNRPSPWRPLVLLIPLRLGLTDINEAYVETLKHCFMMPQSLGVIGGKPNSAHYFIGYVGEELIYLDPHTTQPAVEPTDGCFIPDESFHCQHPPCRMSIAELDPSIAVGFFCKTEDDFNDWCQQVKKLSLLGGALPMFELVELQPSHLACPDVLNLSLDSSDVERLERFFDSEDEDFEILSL
NALP3 confirm – NALP3 inhibition confirmation in yeast; shares compounds with NLRP3 yeast inh; yeast expressing human NALP3, luminescence; inhibition, % at 10 µM; 1,300 tested, 81% active; AID 435006; in the data active = inhibition above about 48%
Casp1-ASC yeast – active in yeast caspase-1-ASC counter-screen for NALP3 inhibitors | shares compounds with NLRP3 yeast inh | yeast expressing Caspase-1-ASC, luminescence counter screen | inhibition, % at 10 µM | 1,000 tested, 66% active | AID 488784
NALP3 retest – confirmation retest of NALP3 inhibitors in yeast. yeast expressing human NALP3, luminescence read-out. shares compounds with NLRP3 yeast inh. AID 488794. 1,000 tested, 53% active. inhibition, % at 10 µM
Starred values were filed as active, the others as inactive; ? = inconclusive; . = no result given; ! = not confirmed by another sample. Hits are enriched below; roughly 4.8% of the tested compounds scored in any of these assays. Cut-off read from the data, not from the text of the source, unless noted: active = inhibition above about 50%; inactive = the rest.

SMILES | ALR H2O2 inh | Calb FLC | NLRP3 yeast inh | NALP1 inh | UCH37 DUB inh | ATG4B inh | NALP3 confirm | Casp1-ASC yeast | NALP3 retest
O=C(/C=C/c1cccc([N+](=O)[O-])c1)NCCSCc1cccc(Cl)c1 | 2 | -29 | 71* | 21 | 2 | 32 | -6 | . | .
COc1ccc(C=NNC(=O)c2ccccc2OCc2ccccc2)c(OC)c1 | . | . | . | . | -4 | . | . | . | .
O=[N+]([O-])c1ccc(O)c2ncccc12 | . | 99* | 83* | 158* | 6 | 0 | 92* | 99* | 98*
Cc1cccc(C(=O)ON=C2CC3CCC2(C)C3(C)C)c1 (configuration not stated) | . | . | . | . | 3 | . | . | . | .
Nc1c(Cl)c(Cl)nc(C(=O)NN=Cc2ccco2)c1Cl | . | . | . | . | -18 | . | . | . | .
O=C(NC1=NCCS1)c1ccccc1OCc1ccccc1Cl | -9 | 10 | 96* | 20 | 4 | -1 | 99* | 98* | 98*
O=C(CCS(=O)(=O)c1ccccc1)N(CCCN1CCOCC1)c1nc2c(F)cccc2s1 | . | 4 | 57* | . | 0 | -1 | 72* | 43 | 53*
COc1ccc(NC(=O)c2ccc(COc3ccccc3OC)o2)cc1OC | -28 | 3 | 4 | 9 | 5 | -9 | . | . | .
CCc1ccc(N=Nc2ccc(O)c3[nH]cnc23)cc1 | -32 | . | 51* | . | . | 6 | 43 | 24 | 34
O=C(/C=C/c1cccs1)N1CCc2ccccc21 | . | 29 | 52* | 43 | 10 | 4 | 23 | . | .
Cc1cc(NC(=O)/C=C/c2ccccc2)no1 | -2 | -22 | 50* | -5 | 4 | -8 | 68* | 39 | 46
Cc1ccc(NC(=O)Cc2ccsc2)cc1Cl | 5 | -7 | 54* | -56 | 4 | 3 | 68* | 43 | 38
O=C(CSc1cccc2cccc(Cl)c12)NCc1cccs1 | -23 | -10 | 52* | 37 | 1 | -13 | 65* | 45 | 31
CC(C)(C)C(=O)[C@@H]1[C@@H]2C(=O)N(c3ccc4c(c3)OCCO4)C(=O)[C@@H]2C2c3ccccc3C=CN21 (some centres not stated) | 65 | -5 | 12 | -2 | 12 | -24 | . | . | .
Cc1ccc(CSc2ccc(S(=O)(=O)N3CCCC3)cn2)cc1 | -4 | . | 43 | . | 1 | -1 | . | . | .
Cc1[nH]c2ccccc2c1C=NNC(=O)c1cc(C(C)C)[nH]n1 | . | . | . | . | 9 | . | . | . | .
CNC(=S)N/N=C/c1cc(Br)cc(Br)c1O | . | ? | 64* | 54* | . | -1 | 34 | . | .
Cc1ccc(C(=O)Cn2cnc3ccccc3c2=O)cc1C | -4 | 5 | 63* | 9 | 3 | 35 | 78* | 55* | 54*
Cc1c(C(=O)Nc2nc3ccccc3[nH]2)oc2ccccc12 | 5 | 1 | 61* | 30 | -8 | 2 | 31 | . | .
COC(=O)[C@H](C)NC(=O)c1cc2c(cn1)[nH]c1ccccc12 | -16 | -2 | 6 | -12 | . | -9 | . | . | .
COc1ccc(C(=O)Nc2nc3ccccc3[nH]2)cc1 | -9 | 3 | 51* | 6 | 2 | -1 | 81* | 60* | 48
O=C(NN=Cc1ccc(-c2ccccc2[N+](=O)[O-])o1)[C@H]1C[C@@H]1c1ccccc1 | . | . | . | . | 5 | . | . | . | .
Cc1cccc(OCc2nc3ccccc3n2C)c1 | -4 | 4 | 54* | 5 | 3 | -3 | 72* | 55* | 41
Cc1nc2ccc(N=NC3=C(O)CC(C)(C)CC3=O)cc2s1 | . | -6 | -6 | 38 | 17 | 6 | . | . | .
Cc1ccc(-n2nnnc2SCC(=O)N2CCc3ccccc3C2)cc1 | . | -26 | 70* | -6 | 11 | 36 | 76* | 77* | 74*
SMILES | ALR H2O2 inh | Calb FLC | NLRP3 yeast inh | NALP1 inh | UCH37 DUB inh | ATG4B inh | NALP3 confirm | Casp1-ASC yeast | NALP3 retest
O=C(Cc1c[nH]c2ccccc12)NCc1cccs1 | 22 | 1 | 12 | 23 | 2 | -10 | . | . | .
CCC(Cc1ccccc1)=NNC(=O)c1cc([N+](=O)[O-])cc([N+](=O)[O-])c1 | . | . | . | . | 1 | . | . | . | .
CC(OC(=O)C1=Cc2ccccc2OC1)C(=O)NCc1ccco1 (configuration not stated) | -10 | -33 | 9 | 11 | -19 | 0 | . | . | .
COc1ccc(/C=C2/SC(=S)N(NS(=O)(=O)c3ccc(C)cc3)C2=O)cc1 | . | 0 | 15 | -30 | 9 | 6 | . | . | .
Cc1ccc(-n2c(SCCN)nnc2-c2cccc(C)c2)cc1 | -19 | 5 | 78* | . | 0 | -1 | 78* | . | .
O=C(Nc1ccc([N+](=O)[O-])cc1)Nc1ccc(Cl)cc1F | -16 | -14 | 76* | 24 | 4 | -4 | 49* | 27 | 20
COc1ccc(N=Nc2ccc(O)c3ncccc23)cc1 | . | 3 | 32 | . | 7 | 2 | . | . | .
Cc1ccc2c(c1)CCCN2C(=O)c1cc(C)c(C)s1 | . | . | 52* | . | 0 | 14 | 59* | 44 | 35
COc1ccc(C=NNC(=O)c2cccc(NC(=O)c3ccc(Cl)cc3)c2)c(OC)c1 | . | . | . | . | -22 | . | . | . | .
COc1ccc(CCn2c(C3CCCCC3)nc3c(c(=O)c4ccccc4n3C)c2=O)cc1 | -3 | 45 | 67* | . | 7 | -1 | 65* | 55* | 61*
O=C1/C(=C\c2ccc3c(c2)OCO3)CCC/C1=C/c1ccc2c(c1)OCO2 | -4 | 1 | 50 | 2 | -1 | -5 | 49* | 28 | 23
Cc1c(C(=O)NN=Cc2ccc(-c3ccccc3[N+](=O)[O-])o2)sc(N)c1C#N | . | . | . | . | 4 | . | . | . | .
O=C(Nc1ccc(Nc2ccccc2)cc1)c1ccc(Br)o1 | 99* | -1 | 66* | -1 | 4 | 5 | 76* | 76* | 74*
Fc1cccc(Nc2ncnc3c2cnn3-c2ccccc2)c1 | -4 | -8 | 63* | 10 | -8 | -9 | 77* | . | .
Cc1ccc(OCc2nc(-c3ccccn3)no2)cc1 | 7 | 8 | 56* | -4 | -1 | 0 | 70* | 72* | 64*
Fc1ccccc1-c1nc2ccccc2[nH]1 | . | 4 | 60* | 22 | -2 | -2 | 58* | 54* | 60*
Fc1cccc(C=NNc2cc(N3CCOCC3)ncn2)c1 | . | . | . | . | 5 | . | . | . | .
Cc1cc(Br)c(OCc2ccc(C(=O)NN=C3CC(=O)CC(C)(C)C3)cc2)c(Br)c1 | . | . | . | . | -1 | . | . | . | .
CCOc1cc(C=NO)cc(Br)c1OCC(=O)NCc1ccccc1 | . | . | . | . | 6 | . | . | . | .
CCCCNC(=O)[C@]1(C)CCC[C@@]2(C)C3CC[C@@]4(C)C[C@]3(CCC21)CC4=O (some centres not stated) | -2 | . | 54* | . | -2 | -3 | 50* | 60* | 53*
Cn1c(SCC(=O)NCC2CCCO2)ncc(C(=O)Nc2ccc(Cl)cc2)c1=O (configuration not stated) | 20 | -1 | 15 | . | -181 | 0 | . | . | .
CC(Cn1nnc([N+](=O)[O-])n1)=NNC(=O)c1cccc(Cl)c1 | . | . | . | . | 2 | . | . | . | .
Cc1ccc(C)c(N2CCN(S(=O)(=O)c3ccc4c(c3)CCN4C(=O)CCC(=O)O)CC2)c1 | 48 | -2 | -4 | -3 | -1 | 3 | . | . | .

Source: PubChem
